Laboratory results from ChEMBL document CHEMBL3351672, “Saccharin derivatives as inhibitors of interferon-mediated inflammation” (J Med Chem, 2014).
Active and inactive are the calls of the source. The calls are words filed in the database; no cut-off is given here.

What was measured:
RAW264.7 [1] = experiment: Cytotoxicity against mouse RAW264.7 cells assessed as cell viability by WST1 assay; assay type: cell-based; conditions: read-out: LC50 (the source's name) (converted)
Outline: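 RAW 264.7 mouse macrophages were stimulated with 20 ng/mL LPS and given a range of compound concentrations, alongside the nitric oxide inhibition assay. Cell viability was measured at each tested concentration. LC50 was taken as the concentration giving 50% cell viability.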

RAW264.7 [2] = experiment: Antiinflammatory activity in mouse RAW264.7 cells assessed as inhibition of LPS-induced nitric oxide production; assay type: functional, cell-based
Outline: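 RAW 264.7 cells stimulated with 20 ng/mL LPS plus a range of compound concentrations; nitric oxide output measured. Data normalized so LPS + solvent = 100% and untreated cells = 0% activation; IC50 fitted from dose–response, points averaged over nine replicates (SD).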

RAW264.7 [3] = experiment: Inhibition of IFNgamma-induced iNOS mRNA expression in mouse RAW264.7 cells at 1 to 50 uM after 16 hrs by RT-PCR analysis; assay type: functional
[4] = Inhibition of JAK/STAT signaling pathway in LPS-induced mouse RAW264.7 cells assessed as inhibition of IFNgamma-induced nitric oxide production; assay type: cell-based
Outline: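 JAK/STAT1 signalling activated in RAW 264.7 cells with 5 ng/mL IFN-γ alongside varying compound concentrations; NO production measured. Values normalized with ligand + solvent as 100% and untreated cells as 0%; IC50 derived from dose–response.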

RAW264.7 [5] = experiment: Inhibition of LPS-induced iNOS protein expression in mouse RAW264.7 cells after 20 hrs by Western blot analysis; assay type: functional, cell-based
Outline: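 RAW 264.7 cells treated with LPS and varying compound concentrations; iNOS protein detected by Western blot using a pan-NOS antibody.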

[6] = Inhibition of JAK/STAT signaling pathway in LPS-induced mouse RAW264.7 cells assessed as change in NOS2 mRNA expression by RT-PCR analysis relative to control; assay type: cell-based
[7] = Inhibition of JAK/STAT signaling pathway in LPS-induced mouse RAW264.7 cells assessed as change in Cebpb mRNA expression by RT-PCR analysis relative to control; assay type: cell-based
RAW264.7 [8] = experiment: Antiinflammatory activity in mouse RAW264.7 cells assessed as inhibition of poly I:C-induced nitric oxide production; assay type: functional, cell-based
Outline: (§1)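 RAW 264.7 cells stimulated with Pam2CSK4 (TLR2/6 ligand) or Poly I:C (TLR3 ligand) with varying compound concentrations; NO production read out. Normalized to agonist + solvent (100%) versus untreated (0%); IC50 from dose–response curves, nine replicates averaged, SD shown.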

RAW264.7 [9] = experiment: Cytotoxicity against mouse RAW264.7 cells assessed as cell viability up to 100 uM by WST1 assay; assay type: cell-based
Outline: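 Cell viability assay run on the compound-treated RAW 264.7 cultures at each tested concentration; LC50 taken as concentration giving 50% viability.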

RAW264.7 [10] = experiment: Antiinflammatory activity in mouse RAW264.7 cells assessed as inhibition of pam2CSK4-induced nitric oxide production; assay type: functional, cell-based; outline: as §1
[11] = molecular target: T1, Nuclear factor NF-kappa-B complex (Homo sapiens) (UniProt Q00653+P19838+Q04206); experiment: Inhibition of LPS-induced NFkappaB activation in human HEK293T cells at 0.5 to 1 uM after 18 to 24 hrs by secreted embryonic alkaline phosphatase reporter gene assay; assay type: cell-based; conditions: HEK-293T
T1 sequence (P19838 whole entry, looked up): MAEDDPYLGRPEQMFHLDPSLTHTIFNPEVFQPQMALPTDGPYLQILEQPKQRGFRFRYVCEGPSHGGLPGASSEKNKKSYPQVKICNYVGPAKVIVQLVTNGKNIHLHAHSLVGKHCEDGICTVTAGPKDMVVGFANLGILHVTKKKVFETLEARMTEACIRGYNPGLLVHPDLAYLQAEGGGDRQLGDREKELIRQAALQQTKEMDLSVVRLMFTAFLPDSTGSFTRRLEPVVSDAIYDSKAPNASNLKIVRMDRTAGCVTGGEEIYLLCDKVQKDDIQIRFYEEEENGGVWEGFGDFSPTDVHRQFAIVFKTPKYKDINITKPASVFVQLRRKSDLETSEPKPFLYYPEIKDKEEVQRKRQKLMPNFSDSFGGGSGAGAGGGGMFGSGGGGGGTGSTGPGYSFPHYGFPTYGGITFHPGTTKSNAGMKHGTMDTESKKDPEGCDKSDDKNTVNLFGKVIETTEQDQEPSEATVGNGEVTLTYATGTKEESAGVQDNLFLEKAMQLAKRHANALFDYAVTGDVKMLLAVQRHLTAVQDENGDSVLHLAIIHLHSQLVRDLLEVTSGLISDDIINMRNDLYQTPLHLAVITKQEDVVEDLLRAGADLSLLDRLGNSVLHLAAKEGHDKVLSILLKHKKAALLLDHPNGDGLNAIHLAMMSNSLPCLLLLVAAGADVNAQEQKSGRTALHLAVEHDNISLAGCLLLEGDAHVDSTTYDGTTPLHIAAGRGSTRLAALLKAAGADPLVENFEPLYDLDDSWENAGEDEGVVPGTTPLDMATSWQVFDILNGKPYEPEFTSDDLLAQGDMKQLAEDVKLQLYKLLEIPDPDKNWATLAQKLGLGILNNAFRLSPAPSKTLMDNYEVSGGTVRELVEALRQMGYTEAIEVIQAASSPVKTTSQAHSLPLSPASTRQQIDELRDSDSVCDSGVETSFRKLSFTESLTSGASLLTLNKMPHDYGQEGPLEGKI
T1 sequence (Q00653 whole entry, looked up): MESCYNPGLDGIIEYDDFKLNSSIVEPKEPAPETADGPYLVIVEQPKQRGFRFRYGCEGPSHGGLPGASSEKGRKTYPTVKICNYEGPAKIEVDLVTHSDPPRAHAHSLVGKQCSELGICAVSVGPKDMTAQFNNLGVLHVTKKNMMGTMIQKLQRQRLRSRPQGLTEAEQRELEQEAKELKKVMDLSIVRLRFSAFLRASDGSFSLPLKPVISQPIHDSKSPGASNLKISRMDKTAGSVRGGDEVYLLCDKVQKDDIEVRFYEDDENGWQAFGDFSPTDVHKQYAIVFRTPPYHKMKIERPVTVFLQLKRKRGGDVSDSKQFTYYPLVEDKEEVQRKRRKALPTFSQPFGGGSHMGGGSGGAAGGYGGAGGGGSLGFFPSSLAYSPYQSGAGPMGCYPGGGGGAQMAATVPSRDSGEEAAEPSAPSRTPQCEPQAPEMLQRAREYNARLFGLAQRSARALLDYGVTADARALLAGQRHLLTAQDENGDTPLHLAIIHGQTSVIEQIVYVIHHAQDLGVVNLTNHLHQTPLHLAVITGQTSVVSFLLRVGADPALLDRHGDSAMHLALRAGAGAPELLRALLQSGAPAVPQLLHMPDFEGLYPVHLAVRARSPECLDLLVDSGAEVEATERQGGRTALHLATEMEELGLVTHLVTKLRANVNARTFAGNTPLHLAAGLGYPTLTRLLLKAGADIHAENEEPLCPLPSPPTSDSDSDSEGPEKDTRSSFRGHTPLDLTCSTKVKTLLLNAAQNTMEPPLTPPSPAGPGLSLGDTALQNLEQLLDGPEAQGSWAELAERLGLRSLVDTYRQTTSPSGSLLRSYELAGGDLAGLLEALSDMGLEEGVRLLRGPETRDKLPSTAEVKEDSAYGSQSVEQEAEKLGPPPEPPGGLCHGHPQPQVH
T1 sequence (Q04206 whole entry, looked up): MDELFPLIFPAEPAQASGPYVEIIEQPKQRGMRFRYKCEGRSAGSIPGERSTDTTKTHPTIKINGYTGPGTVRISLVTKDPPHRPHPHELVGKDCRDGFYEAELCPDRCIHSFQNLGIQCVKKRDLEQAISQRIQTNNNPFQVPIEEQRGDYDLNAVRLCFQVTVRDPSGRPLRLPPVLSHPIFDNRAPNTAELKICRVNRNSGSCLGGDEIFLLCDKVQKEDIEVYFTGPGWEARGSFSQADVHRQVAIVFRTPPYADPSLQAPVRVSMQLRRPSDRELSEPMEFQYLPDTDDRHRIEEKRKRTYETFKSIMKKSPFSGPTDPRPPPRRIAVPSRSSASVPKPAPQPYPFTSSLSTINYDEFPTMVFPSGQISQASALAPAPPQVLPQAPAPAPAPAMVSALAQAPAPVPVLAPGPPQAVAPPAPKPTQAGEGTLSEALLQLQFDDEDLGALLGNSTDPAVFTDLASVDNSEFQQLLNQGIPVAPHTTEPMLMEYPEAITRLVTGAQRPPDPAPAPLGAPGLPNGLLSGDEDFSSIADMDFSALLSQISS
Outline: (§2)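 NF-κB activation monitored by secreted embryonic alkaline phosphatase reporter in HEK 293T cells stimulated via TLR4 or TLR3; compound tested at concentrations […].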

[12] = molecular target: T1, Nuclear factor NF-kappa-B complex (Homo sapiens); experiment: Inhibition of TNFalpha-induced NFkappaB activation in human HEK293T cells at 0.5 to 1 uM after 18 to 24 hrs by secreted embryonic alkaline phosphatase reporter gene assay; assay type: cell-based; conditions: HEK-293T
[13] = Inhibition of JAK/STAT signaling pathway in LPS-induced mouse RAW264.7 cells assessed as change in Gtp1 mRNA expression by RT-PCR analysis relative to control; assay type: cell-based
RAW264.7 [14] = experiment: Inhibition of LPS-induced iNOS mRNA expression in mouse RAW264.7 cells after 20 hrs by RT-PCR analysis; assay type: functional, cell-based
Outline: (§3)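 RAW 264.7 cells incubated 20 h with 20 ng/mL LPS and varying compound concentrations; iNOS mRNA quantified by real-time PCR, ligand-induced cells set to fold change 1. Three biological replicates, each in technical duplicate; SD reported.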

[15] = tested on: RAW 264.7 cells (Mus musculus); experiment: Antiinflammatory activity in mouse RAW264.7 cells assessed as inhibition of LPS-induced nitric oxide production
RAW264.7 [16] = experiment: Inhibition of LPS-induced iNOS mRNA expression in mouse RAW264.7 cells at 10 to 100 uM after 20 hrs by RT-PCR analysis; assay type: functional; outline: as §3
[17] = molecular target: T1, Nuclear factor NF-kappa-B complex (Homo sapiens); experiment: Inhibition of poly I:C-induced NFkappaB activation in human HEK293T cells at 0.5 to 1 uM after 18 to 24 hrs by secreted embryonic alkaline phosphatase reporter gene assay; assay type: cell-based; conditions: HEK-293T; outline: as §2
RAW264.7 [18] = experiment: Inhibition of TNFalpha production in mouse RAW264.7 cells at 0.5 to 1 uM by ELISA; assay type: functional, cell-based
Outline: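 TNF-α cytokine levels from compound-treated RAW 264.7 cells measured by commercial ELISA.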

| SMILES | CC50 (RAW264.7 [1]) [µM] | IC50 (RAW264.7 [2]) [µM] | further results |
| --- | --- | --- | --- |
| O=C(NCc1ccco1)c1ccc(CN2Cc3ccccc3C2=O)cc1 | > 100 | 49.7 | – |
| COC(=O)N(Cc1ccco1)C(=O)c1ccc(CN2C(=O)c3ccccc3S2(=O)=O)cc1 | > 100 | 76 | – |
| O=C(NCc1ccco1)c1ccc(Cn2c(=O)c3ccccc3[s+]2[O-])cc1 (centres undefined) | > 100 | 23.3 | – |
| CC(=O)N(Cc1ccco1)C(=O)c1ccc(CN2C(=O)c3ccccc3S2(=O)=O)cc1 | > 100 | 42.6 | – |
| O=C(c1ccc(Cn2sc3ccccc3c2=O)cc1)N1CCCCC1 | 70.3 | 5.38 | – |
| CC(C)(C)OC(=O)N(Cc1ccco1)C(=O)c1ccc(CN2Cc3ccccc3S2(=O)=O)cc1 | > 100 | 10.6 | – |
| O=C(c1ccc(CN2Cc3ccccc3C2=O)cc1)N1CCCCC1 | > 100 | 21.9 | – |
| O=C(NCc1ccco1)c1ccc(Cn2sc3ccccc3c2=O)cc1 | > 100 | 19.8 | – |
| CC(C)(C)OC(=O)N(Cc1ccco1)C(=O)c1ccc(Cn2sc3ccccc3c2=O)cc1 | > 100 | 68 | inhibition (INH) (RAW264.7 [3]): 50% |
| CNC(=O)c1ccc(CN2C(=O)c3ccccc3S2(=O)=O)cc1 | > 100 | 37.7 | – |
| O=C(c1ccc(CN2C(=O)c3ccccc3C2=O)cc1)N1CCCCC1 | > 100 | > 100 | – |
| O=C(NCc1ccco1)c1ccc(CN2C(=O)c3ccccc3C2=O)cc1 | > 100 | 56 | – |
| O=C(c1ccc(Cn2oc3ccccc3c2=O)cc1)N1CCCCC1 | 66.2 | 16.8 | – |
| CC(C)(C)OC(=O)N(C(=O)OC(C)(C)C)C(=O)c1ccc(CN2C(=O)c3ccccc3S2(=O)=O)cc1 | > 100 | 33.4 | – |
| CC(C)(C)OC(=O)NC(=O)c1ccc(CN2C(=O)c3ccccc3S2(=O)=O)cc1 | > 100 | 64.7 | – |
| CC1=C(c2ccc(C)c(C)c2)S(=O)(=O)N(Cc2ccc(C(=O)N3CCCCC3)cc2)C1=O | > 100 | 16.5 | – |
| CC(C)(C)OC(=O)N(Cc1ccco1)C(=O)c1ccc(Cn2c(=O)c3ccccc3[s+]2[O-])cc1 (centres undefined) | 87.3 | 68 | – |
| CC(C)(C)OC(=O)N(Cc1ccco1)C(=O)c1ccc(CN2C(=O)c3ccccc3S2(=O)=O)cc1 | > 100 | 2.61 | IC50 [4]: 7.88 µM; inhibition [4]: Dose-dependent effect; inhibition (RAW264.7 [5]): Dose-dependent effect; Activity [6]: Active; Activity [7]: Active; IC50 (RAW264.7 [8]): 10.9 µM; inhibition (RAW264.7 [8]): Dose-dependent effect; Activity (RAW264.7 [9]): Non-toxic; IC50 (RAW264.7 [10]): 1.69 µM; inhibition (RAW264.7 [10]): Dose-dependent effect; inhibition [11]: inactive; inhibition [12]: inactive; Activity [13]: Active; inhibition (INH) (RAW264.7 [3]): >70%; inhibition (RAW264.7 [14]): Dose-dependent effect; IC50 [15]: 9.61 µM; inhibition (INH) (RAW264.7 [16]): <=67%; inhibition [17]: inactive; inhibition (RAW264.7 [18]): inactive; inhibition (RAW264.7 [2]): Dose-dependent effect |

| SMILES | CC50 (RAW264.7 [1]) [µM] | IC50 (RAW264.7 [2]) [µM] | further results |
| --- | --- | --- | --- |
| CN(Cc1ccco1)C(=O)c1ccc(CN2C(=O)c3ccccc3S2(=O)=O)cc1 | > 100 | 79.6 | – |
| CC(C)(C)OC(=O)N(Cc1ccco1)C(=O)c1ccc(Cn2oc3ccccc3c2=O)cc1 | > 100 | 6.69 | – |
| O=C(O)c1ccc(CN2C(=O)c3ccccc3S2(=O)=O)cc1 | > 100 | 74.7 | – |
| O=C(c1ccc(CN2Cc3ccccc3S2(=O)=O)cc1)N1CCCCC1 | > 100 | 44.3 | – |
| CC1=C(c2cc[n+]([O-])cc2)S(=O)(=O)N(Cc2ccc(C(=O)N3CCCCC3)cc2)C1=O | > 100 | 79.4 | – |
| O=C(NCc1ccco1)c1ccc(Cn2oc3ccccc3c2=O)cc1 | > 100 | 49.3 | – |
| CN(C(=O)OC(C)(C)C)C(=O)c1ccc(CN2C(=O)c3ccccc3S2(=O)=O)cc1 | > 100 | 42 | – |
| CC(C)(C)OC(=O)N(CCc1ccco1)C(=O)c1ccc(CN2C(=O)c3ccccc3S2(=O)=O)cc1 | > 100 | 48.6 | – |
| CC(C)(C)OC(=O)N(Cc1ccco1)C(=O)c1ccc(CN2C(=O)c3ccccc3C2=O)cc1 | > 100 | 3.45 | – |
| NC(=O)c1ccc(CN2C(=O)c3ccccc3S2(=O)=O)cc1 | > 100 | 50.6 | inhibition (INH) (RAW264.7 [3]): 50% |
| CC(C)(C)OC(=O)c1ccc(CN2C(=O)c3ccccc3S2(=O)=O)cc1 | > 100 | 10.6 | – |
| O=C(NCc1ccco1)c1ccc(CN2C(=O)c3ccccc3S2(=O)=O)cc1 | > 100 | 24.3 | – |
| O=C(NCc1ccco1)c1ccc(CN2Cc3ccccc3S2(=O)=O)cc1 | > 100 | 68.4 | – |
| CC1=C(c2ccc3ccccc3c2)S(=O)(=O)N(Cc2ccc(C(=O)N3CCCCC3)cc2)C1=O | 47.9 | 9.61 | – |
| CC(C)(C)OC(=O)N(Cc1ccco1)C(=O)c1ccc(CN2Cc3ccccc3C2=O)cc1 | 95.2 | 51.8 | – |
| O=C(c1ccc(Cn2c(=O)c3ccccc3[s+]2[O-])cc1)N1CCCCC1 (centres undefined) | > 100 | 49 | – |
| O=C(c1ccc(CN2C(=O)c3ccccc3S2(=O)=O)cc1)N1CCCCC1 | 69.2 | 50.6 | – |
| O=C(NCCc1ccco1)c1ccc(CN2C(=O)c3ccccc3S2(=O)=O)cc1 | > 100 | 76.6 | – |
